According to ChEMBL document CHEMBL5380855, “Acetyl-Click Screening Platform Identifies Small-Molecule Inhibitors of Histone Acetyltransferase 1 (HAT1)” (J Med Chem, 2023):
Activity calls are given as the source filed them. The rule behind the calls is not given here.

Assays:
[1] = molecular target: T1, HAT1/Rbap46 (Homo sapiens) (UniProt Q16576+O14929); test: (§1) Inhibition of C-terminal FLAG tagged full length human HAT1/Rbap46 transfected in HEK293F cells using histone H4 peptide as substrate and 4-pentynoyl-CoA as cofactor at 100 uM preincubated for 10 mins followed by 4-pentynoyl-CoA addition and measured after 1 hr by amplex red dye based fluorescence analysis relative to control; format: cell-based; conditions: time 70.0 min
T1 sequence (O14929 2-419 partner limits assumed): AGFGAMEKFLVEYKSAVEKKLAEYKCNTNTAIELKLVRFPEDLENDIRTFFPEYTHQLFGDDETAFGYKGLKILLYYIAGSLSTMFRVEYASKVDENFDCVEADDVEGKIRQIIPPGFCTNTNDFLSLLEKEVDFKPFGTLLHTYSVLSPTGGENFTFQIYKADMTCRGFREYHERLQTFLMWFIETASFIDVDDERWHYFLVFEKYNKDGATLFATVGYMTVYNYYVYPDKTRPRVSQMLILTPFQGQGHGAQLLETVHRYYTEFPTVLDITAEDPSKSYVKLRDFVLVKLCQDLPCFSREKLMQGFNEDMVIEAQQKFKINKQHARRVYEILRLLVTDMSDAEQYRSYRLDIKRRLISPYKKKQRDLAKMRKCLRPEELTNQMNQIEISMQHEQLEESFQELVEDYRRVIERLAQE
T1 sequence (Q16576 2-425 limits assumed): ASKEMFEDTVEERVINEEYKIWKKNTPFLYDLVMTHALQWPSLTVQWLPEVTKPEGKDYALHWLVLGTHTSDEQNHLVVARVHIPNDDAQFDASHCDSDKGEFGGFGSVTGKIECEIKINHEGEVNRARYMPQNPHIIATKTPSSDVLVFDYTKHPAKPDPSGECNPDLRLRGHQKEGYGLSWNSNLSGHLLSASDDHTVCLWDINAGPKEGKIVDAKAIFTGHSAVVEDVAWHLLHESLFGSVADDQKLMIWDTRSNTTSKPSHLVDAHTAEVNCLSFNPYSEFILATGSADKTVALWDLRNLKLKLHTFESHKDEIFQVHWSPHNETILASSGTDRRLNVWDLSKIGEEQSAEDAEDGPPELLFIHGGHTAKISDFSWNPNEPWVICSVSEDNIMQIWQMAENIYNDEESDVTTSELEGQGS

[2] = molecular target: T1, HAT1/Rbap46 (Homo sapiens); test: as §1, with “cofactor” for “cofactor at 100 uM”; format: cell-based; design: concentration or dose not given beside the values; conditions: time 70.0 min
Mus musculus = test: In vivo inhibition of HAT-1 in NSG mouse xenografted with human A549 cells assessed as reduction in Histone H4 lysine 12 acetylation in tumor administered as single ip injection and measured after 24 hrs by immunofluorescence analysis; format: functional, organism-based; conditions: dose 25-100 mg/kg
Summary of the method: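 A549 tumours were established in NSG mice and given one i.p. dose of vehicle or drug. Tumours were harvested 24 h later and sections immunostained for H4K12Ac. Median nuclear fluorescence was taken from all nuclei in 2 images per group; one-way ANOVA.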

[3] = molecular target: Histone acetyltransferase KAT6B (Homo sapiens, UniProt Q8WYB5); test: Inhibition of human MYST4 incubated for 20 mins followed by 3H-Acetyl CoA addition and measured after 30 mins
Chain of Histone acetyltransferase KAT6B (Q8WYB5 whole entry): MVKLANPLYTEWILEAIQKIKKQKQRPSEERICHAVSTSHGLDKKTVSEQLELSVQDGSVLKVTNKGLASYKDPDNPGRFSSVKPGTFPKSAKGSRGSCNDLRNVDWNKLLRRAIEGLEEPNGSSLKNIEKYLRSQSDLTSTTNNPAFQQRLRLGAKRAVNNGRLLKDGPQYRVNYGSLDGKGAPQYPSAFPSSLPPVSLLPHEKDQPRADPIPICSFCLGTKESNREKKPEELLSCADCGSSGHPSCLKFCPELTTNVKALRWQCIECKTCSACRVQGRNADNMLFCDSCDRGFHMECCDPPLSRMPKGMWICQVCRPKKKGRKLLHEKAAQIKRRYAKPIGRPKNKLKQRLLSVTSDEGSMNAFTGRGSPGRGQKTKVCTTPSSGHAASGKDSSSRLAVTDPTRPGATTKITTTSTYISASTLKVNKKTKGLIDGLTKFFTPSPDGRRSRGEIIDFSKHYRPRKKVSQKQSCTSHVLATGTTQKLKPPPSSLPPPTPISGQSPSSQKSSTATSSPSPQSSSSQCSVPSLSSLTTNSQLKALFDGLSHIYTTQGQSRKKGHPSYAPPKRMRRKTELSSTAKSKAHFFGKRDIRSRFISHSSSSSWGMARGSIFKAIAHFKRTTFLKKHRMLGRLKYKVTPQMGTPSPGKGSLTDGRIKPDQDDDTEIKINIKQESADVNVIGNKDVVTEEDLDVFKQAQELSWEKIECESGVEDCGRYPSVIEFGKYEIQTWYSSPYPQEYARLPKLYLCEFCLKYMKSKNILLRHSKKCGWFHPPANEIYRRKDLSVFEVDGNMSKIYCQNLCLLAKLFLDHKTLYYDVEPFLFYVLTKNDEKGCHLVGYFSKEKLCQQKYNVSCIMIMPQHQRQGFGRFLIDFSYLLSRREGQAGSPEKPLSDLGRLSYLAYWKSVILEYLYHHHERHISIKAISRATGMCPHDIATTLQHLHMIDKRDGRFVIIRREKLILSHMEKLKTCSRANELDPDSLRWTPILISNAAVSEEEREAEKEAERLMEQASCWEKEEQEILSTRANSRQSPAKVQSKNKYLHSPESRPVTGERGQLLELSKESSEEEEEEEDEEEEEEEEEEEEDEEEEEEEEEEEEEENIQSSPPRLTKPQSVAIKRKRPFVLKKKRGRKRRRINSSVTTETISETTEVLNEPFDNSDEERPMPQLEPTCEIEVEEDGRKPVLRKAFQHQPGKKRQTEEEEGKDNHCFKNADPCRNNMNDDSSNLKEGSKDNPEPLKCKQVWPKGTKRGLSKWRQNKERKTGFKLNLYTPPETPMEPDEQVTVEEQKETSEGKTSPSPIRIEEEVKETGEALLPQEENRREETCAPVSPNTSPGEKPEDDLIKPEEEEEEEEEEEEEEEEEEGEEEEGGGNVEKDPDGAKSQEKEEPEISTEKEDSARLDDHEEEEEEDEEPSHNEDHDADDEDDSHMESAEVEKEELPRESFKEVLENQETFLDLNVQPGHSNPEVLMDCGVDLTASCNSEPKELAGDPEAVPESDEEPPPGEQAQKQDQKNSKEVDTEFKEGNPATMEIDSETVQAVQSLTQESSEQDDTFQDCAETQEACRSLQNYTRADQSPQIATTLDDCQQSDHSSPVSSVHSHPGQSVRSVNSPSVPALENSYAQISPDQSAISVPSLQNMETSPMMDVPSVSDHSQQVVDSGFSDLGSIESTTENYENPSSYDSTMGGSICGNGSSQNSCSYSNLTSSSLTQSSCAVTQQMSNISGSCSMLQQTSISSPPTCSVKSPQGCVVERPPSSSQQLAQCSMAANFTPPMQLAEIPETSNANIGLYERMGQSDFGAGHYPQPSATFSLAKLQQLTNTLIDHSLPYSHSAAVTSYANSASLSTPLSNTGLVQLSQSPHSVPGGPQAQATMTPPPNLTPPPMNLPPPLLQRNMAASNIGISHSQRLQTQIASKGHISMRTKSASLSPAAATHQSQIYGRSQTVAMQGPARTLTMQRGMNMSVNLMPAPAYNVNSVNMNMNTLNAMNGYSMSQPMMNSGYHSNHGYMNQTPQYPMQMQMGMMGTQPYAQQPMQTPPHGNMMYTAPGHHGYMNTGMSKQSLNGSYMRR

[4] = molecular target: Histone acetyltransferase KAT2A (Homo sapiens) (UniProt Q92830); test: Inhibition of human GCN5 at 100 uM incubated for 20 mins followed by 3H-Acetyl CoA addition and measured after 30 mins; conditions: time 50.0 min
Chain of Histone acetyltransferase KAT2A (Homo sapiens) (Q92830 2-837 limits assumed): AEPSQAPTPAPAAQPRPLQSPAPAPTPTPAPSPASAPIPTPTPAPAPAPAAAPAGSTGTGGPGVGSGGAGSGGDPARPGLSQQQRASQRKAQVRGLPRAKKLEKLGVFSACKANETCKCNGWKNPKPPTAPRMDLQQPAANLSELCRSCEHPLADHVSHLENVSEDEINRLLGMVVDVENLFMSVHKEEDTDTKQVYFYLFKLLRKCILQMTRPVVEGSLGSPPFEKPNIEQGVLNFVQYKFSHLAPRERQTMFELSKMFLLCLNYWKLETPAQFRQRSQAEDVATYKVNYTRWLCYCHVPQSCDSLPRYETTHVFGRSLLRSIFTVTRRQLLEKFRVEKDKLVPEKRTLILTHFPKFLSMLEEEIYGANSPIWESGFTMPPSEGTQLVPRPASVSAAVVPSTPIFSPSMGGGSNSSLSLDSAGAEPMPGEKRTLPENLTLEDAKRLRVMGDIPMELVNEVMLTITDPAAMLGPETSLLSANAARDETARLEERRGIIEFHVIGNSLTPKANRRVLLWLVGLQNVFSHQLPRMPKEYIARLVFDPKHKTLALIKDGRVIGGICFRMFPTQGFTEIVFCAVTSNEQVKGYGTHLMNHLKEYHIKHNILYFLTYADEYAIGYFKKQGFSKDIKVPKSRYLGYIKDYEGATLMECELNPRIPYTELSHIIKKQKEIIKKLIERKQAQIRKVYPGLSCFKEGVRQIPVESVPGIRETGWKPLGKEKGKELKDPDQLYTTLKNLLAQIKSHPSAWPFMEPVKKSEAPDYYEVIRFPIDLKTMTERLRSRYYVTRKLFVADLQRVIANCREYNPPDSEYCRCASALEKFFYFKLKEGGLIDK

[5] = Toxicity in mouse assessed as signs of distress at 500 mg/kg, ip administered as single dose; format: organism-based; conditions: in vivo
[6] = Cmax in CD1 mouse at 100 mg/kg, ip measured after 1 hr by LC-MS/MS analysis; format: ADME, organism-based; design: dose 100 mg/kg, time 1 hrs, route ip; conditions: in vivo
Summary of the method: (§2)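 Mice received one intraperitoneal injection at 100 mg/kg. Plasma concentrations of the drug were followed over time, out to 72 h, and PK parameters were derived from the plasma concentration–time profile.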

HCC1806 [7] = test: Cytotoxicity against human HCC1806 cells assessed as inhibition of cell growth by resazurin dye based fluorescence analysis; format: functional
Summary of the method: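 HCC1806 cells were treated across a range of doses. Growth was read by resazurin reduction to resorufin, with fluorescence at 590 nm.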

[8] = Toxicity in mouse assessed as drug tolerance up to 250 mg/kg, ip administered as single dose; format: organism-based; conditions: in vivo
[9] = Terminal elimination half life in CD1 mouse at 100 mg/kg, ip measured after 15 to 4320 mins by LC-MS/MS analysis; format: ADME, organism-based; conditions: in vivo, time 15-4320 min, read-out: LambdaZ; summary of the method: as §2
Homo sapiens = species on record: Homo sapiens; test: Inhibition of FAD-dependent oxidase (unknown origin)
A549 = test: Antitumor activity against human A549 cells xenografted in NSG mouse assessed as reduction in tumor growth at 50 to 100 mg/kg, ip administered once for every 3 days starting from day 13 post tumor implantation by digital caliper method; format: functional, organism-based; conditions: dose 50-100 mg/kg
Summary of the method: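 A549 cells were implanted in both flanks of NSG mice and tumours were allowed to establish for 13 days. Vehicle or drug (50 or 100 mg/kg) was then injected i.p. once every third day.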

[10] = Cmax in CD1 mouse at 100 mg/kg, ip measured after 72 hrs by LC-MS/MS analysis; format: ADME, organism-based; design: time 72 hrs, dose 100 mg/kg, route ip; conditions: in vivo; summary of the method: as §2
[11] = Tmax in CD1 mouse at 100 mg/kg, ip measured after 15 to 4320 mins by LC-MS/MS analysis; format: ADME, organism-based; conditions: in vivo, time 15-4320 min; summary of the method: as §2
[12] = Observed clearance in CD1 mouse at 100 mg/kg, ip measured after 15 to 4320 mins by LC-MS/MS analysis; format: ADME, organism-based; conditions: in vivo, time 15-4320 min; summary of the method: as §2
[13] = molecular target: Histone acetyltransferase KAT2B (Homo sapiens) (UniProt Q92831); test: Inhibition of human pCAF at 100 uM incubated for 20 mins followed by 3H-Acetyl CoA addition and measured after 30 mins; conditions: time 50.0 min
[14] = Observed apparent volume of distribution during terminal phase in CD1 mouse at 100 mg/kg, ip measured after 15 to 4320 mins by LC-MS/MS analysis; format: ADME, organism-based; conditions: in vivo, time 15-4320 min, read-out: Vz/F; summary of the method: as §2
[15] = AUClast in CD1 mouse at 100 mg/kg, ip measured after 15 to 4320 mins by LC-MS/MS analysis; format: ADME, organism-based; design: time lower 15 min, dose 100 mg/kg, time upper 4320 min, route ip; conditions: in vivo; summary of the method: as §2
[16] = molecular target: Histone acetyltransferase KAT5 (Homo sapiens, UniProt Q92993); test: Inhibition of human KAT5 incubated for 20 mins followed by 3H-Acetyl CoA addition and measured after 30 mins
HAT1/Rbap46 = HAT1/Rbap46 (Homo sapiens, UniProt O14929+Q16576); test: Inhibition of C-terminal FLAG tagged full length human HAT1/Rbap46 transfected in HEK293F cells using histone H4 peptide as substrate and 4-pentynoyl-CoA as cofactor preincubated for 10 mins followed by 4-pentynoyl-CoA addition and measured after 1 hr by amplex red dye based fluorescence analysis; format: cell-based
Chain of HAT1/Rbap46 (Q16576 whole entry): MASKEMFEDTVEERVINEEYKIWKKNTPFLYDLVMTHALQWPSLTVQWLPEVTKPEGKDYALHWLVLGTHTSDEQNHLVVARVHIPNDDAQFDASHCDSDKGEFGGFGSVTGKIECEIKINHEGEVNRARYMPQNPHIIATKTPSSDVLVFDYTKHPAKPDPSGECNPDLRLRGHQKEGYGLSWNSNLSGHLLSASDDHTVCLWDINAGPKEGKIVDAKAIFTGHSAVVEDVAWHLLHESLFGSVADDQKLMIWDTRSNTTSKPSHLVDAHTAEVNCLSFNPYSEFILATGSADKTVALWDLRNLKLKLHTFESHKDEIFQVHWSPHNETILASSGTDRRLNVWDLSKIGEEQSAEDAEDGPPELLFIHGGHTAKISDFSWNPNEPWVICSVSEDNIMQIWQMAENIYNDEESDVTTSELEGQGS
Chain of HAT1/Rbap46 (O14929 whole entry): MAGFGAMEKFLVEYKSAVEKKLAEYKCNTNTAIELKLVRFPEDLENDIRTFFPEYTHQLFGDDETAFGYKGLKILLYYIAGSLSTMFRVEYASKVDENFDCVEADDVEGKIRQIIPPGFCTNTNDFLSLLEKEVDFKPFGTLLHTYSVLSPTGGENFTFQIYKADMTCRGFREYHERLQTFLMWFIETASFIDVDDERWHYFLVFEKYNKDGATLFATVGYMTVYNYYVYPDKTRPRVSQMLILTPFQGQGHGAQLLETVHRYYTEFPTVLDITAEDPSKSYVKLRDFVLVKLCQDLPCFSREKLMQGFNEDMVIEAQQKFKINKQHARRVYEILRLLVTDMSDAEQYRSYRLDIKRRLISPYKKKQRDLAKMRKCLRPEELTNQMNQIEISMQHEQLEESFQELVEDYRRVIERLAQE

[17] = molecular target: T1, HAT1/Rbap46 (Homo sapiens); test: as §1, with “10” for “100”, “to 4 hrs” for “hr”, “analysis” for “analysis relative to control”; format: cell-based; conditions: time 70-250 min
[18] = molecular target: T1, HAT1/Rbap46 (Homo sapiens); test: as §1, with “cofactor at 1 to 100 uM” for “cofactor at 100 uM”; format: cell-based; conditions: dose 1-100 µM, time 70.0 min
HCC1806 [19] = test: Cytotoxicity against human HCC1806 cells assessed as inhibition of cell growth incubated for 48 hrs by celltiter blue analysis; format: functional, cell-based

For `CCc1cc2c(cc1Cl)nc1c(=O)[nH]c(=O)nc-1n2CCOCc1ccccc1`, the inhibition [1] was 49%.
`CC(=O)Nc1cc2[nH]c3nc(=O)n(Cc4ccccc4)c(=O)c-3nc2cc1C` gave an inhibition [2] of 32%.
With `CCc1cc2c(cc1Cl)nc1c(=O)[nH]c(=O)nc-1n2CCOCc1cccc(Br)c1` the inhibition [1] was 17%.
Work on `CCc1cc2c(cc1Cl)nc1c(=O)[nH]c(=O)nc-1n2CCOc1cccc(F)c1` yielded an inhibition [1] of 17%.
Work on `CCc1cc2c(cc1Cl)nc1c(=O)[nH]c(=O)nc-1n2CCOc1ccc(Br)cc1` yielded an inhibition [1] of 8%.
With `NC(=S)c1cn([C@@H]2O[C@H](CO)[C@@H](O)[C@H]2O)c2ncnc(N)c12` the inhibition [2] was 72.2%.
In the case of `CCc1cc2c(cc1Cl)nc1c(=O)[nH]c(=O)nc-1n2CCOCC(C)C`, the inhibition (Mus musculus) is reported as “Dose-Dependent Effect”, the IC50 [3] is reported as over 100 µM and the inhibition [4] is reported as “inactive”. For the same compound, the Activity [5] was “Toxic”, the Cmax [6] was 70.1 µM and the EC50 (HCC1806 [7]) was 10.4 µM. The Activity [8] was “Non-Toxic”, the half-life [9] was 25.4 h and the inhibition (Homo sapiens) was “inactive”. The Activity (A549) was “Active”, the Cmax [10] was 2.05 µM and the Tmax [11] was 1 h. The CL/F [12] was 6.2 mL/min/kg, the inhibition [13] was “inactive” and the Vd/F [14] was 13.6 L/kg. The AUC(0-t) [15] was 641 µM·h and the IC50 [16] was over 100 µM.
`O=c1nc2n(CC(O)C(O)C(O)C(O)CO)c3cc(Cl)c(Cl)cc3nc-2c(=O)[nH]1` (stereo not given) gave an inhibition [1] of 31%, an inhibition [2] of 46% and an IC50 (HAT1/Rbap46) of 62.6 µM.
For `Cc1cc2cc3c(=O)[nH]c(=O)cc-3n(CC(O)C(O)C(O)CO)c2cc1C` (stereo not given), the inhibition [2] was 66.4%.
Compound `CCc1cc2c(cc1Cl)nc1c(=O)[nH]c(=O)nc-1n2CCOCc1ccc(-c2ccccc2)cc1` has an inhibition [1] of 17%.
For `CC(=O)N[C@@H](CCCCNC(=O)SCCNC(=O)CCNC(=O)[C@H](O)C(C)(C)COP(=O)(O)OP(=O)(O)OC[C@H]1O[C@@H](n2cnc3c(N)ncnc32)[C@H](O)[C@@H]1OP(=O)(O)O)C(N)=O`, the inhibition [17] was “inactive”.
With `CCc1cc2c(cc1Cl)nc1c(=O)[nH]c(=O)nc-1n2CCCOc1ccc(C)cc1` the inhibition [1] was 12%.
`CCc1cc2c(cc1Cl)nc1c(=O)[nH]c(=O)nc-1n2CCCc1cc(F)cc(F)c1` showed an inhibition [1] of 15%.
With `CCc1cc2c(cc1Cl)nc1c(=O)[nH]c(=O)nc-1n2CCOCC1CCCC1` the inhibition [1] was 47%.
For `CCc1cc2c(cc1Cl)nc1c(=O)[nH]c(=O)nc-1n2CCOCc1cccc(C(F)(F)F)c1`, the inhibition [1] was 23%.
With `Cc1cc2nc3c(=O)[nH]c(=O)nc-3n(C[C@H](O)[C@H](O)[C@H](O)COP(=O)(O)O)c2cc1C` the inhibition [18] was “inactive”.
Compound `CCc1cc2c(cc1Cl)nc1c(=O)[nH]c(=O)nc-1n2CCOc1ccc(F)cc1` has an inhibition [1] of 1%.
In the case of `Cc1cc2nc3c(=O)[nH]c(=O)nc-3n(C[C@H](O)[C@H](O)[C@H](O)CO)c2cc1N(C)C`, the inhibition [1] is reported as 7% and the inhibition (HCC1806 [19]) is reported as “Active”.
For `CCc1cc2c(cc1Cl)nc1c(=O)[nH]c(=O)nc-1n2CCCOc1ccc(C#N)cc1`, the inhibition [1] was 25%.
For `CCc1cc2c(cc1Cl)nc1c(=O)[nH]c(=O)nc-1n2CCOc1ccc(C)cc1`, the inhibition [1] was 20%.
Compound `CCc1cc2c(cc1Cl)nc1c(=O)[nH]c(=O)nc-1n2CCCOc1cccc(C(F)(F)F)c1` has an inhibition [1] of 19%.
Compound `CCc1cc2c(cc1Cl)nc1c(=O)[nH]c(=O)nc-1n2CCOc1cc(F)cc(F)c1` has an inhibition [1] of -1%.
Compound `CC(=O)Nc1cc2[nH]c3nc(=O)n(CC4CCCCC4)c(=O)c-3nc2cc1C` has an inhibition [2] of 25%.
For `CCc1cc2c(cc1Cl)nc1c(=O)[nH]c(=O)nc-1n2CCOC(C)=O`, the inhibition [1] was 49%.
For `CCCC(=O)OC[C@@H](OC(=O)CCC)[C@@H](OC(=O)CCC)[C@H](Cn1c2nc(=O)[nH]c(=O)c-2nc2cc(C)c(C)cc21)OC(=O)CCC`, the IC50 (HAT1/Rbap46) was 17 µM.
Work on `CCc1cc2c(cc1Cl)nc1c(=O)[nH]c(=O)nc-1n2CCOc1ccccn1` yielded an inhibition [1] of 55%.
In the case of `CCc1cc2c(cc1Cl)nc1c(=O)[nH]c(=O)nc-1n2CCCOc1ccc(-c2ccccc2)cc1`, the inhibition [1] is reported as 8%.
For `CCc1cc2c(cc1Cl)nc1c(=O)[nH]c(=O)nc-1n2CCO`, the inhibition [1] was 54%.
`CCc1cc2c(cc1Cl)nc1c(=O)[nH]c(=O)nc-1n2CCOCc1ccc(C#N)cc1` showed an inhibition [1] of 26%.
Compound `CC(=O)OCCn1c2nc(=O)[nH]c(=O)c-2nc2cc(C)c(C)cc21` has an inhibition [2] of 51%.
Compound `CCc1cc2c(cc1Cl)nc1c(=O)[nH]c(=O)nc-1n2CCOCc1cccc(F)c1` has an inhibition [1] of 24%.
For `CCC(=O)Nc1cc2[nH]c3nc(=O)n(Cc4ccccc4)c(=O)c-3nc2cc1C`, the inhibition [2] was 28%.
`CCc1cc2c(cc1Cl)nc1c(=O)[nH]c(=O)nc-1n2CCOCC1CCN(C(=O)OC(C)(C)C)CC1` gave an inhibition [1] of 50%.
For `CCc1cc2c(cc1Cl)nc1c(=O)[nH]c(=O)nc-1n2CCCc1ccc(Br)cc1`, the inhibition [1] was 9%.
With `CCc1cc2c(cc1Cl)nc1c(=O)[nH]c(=O)nc-1n2CCOCC1CCNCC1` the inhibition [1] was 60%.
`CCc1cc2c(cc1Cl)nc1c(=O)[nH]c(=O)nc-1n2CCOCC(C)(C)C` gave an inhibition [1] of 40%.
With `COC1=C(N)C(=O)c2nc(-c3nc(C(=O)O)c(C)c(-c4ccc(OC)c(OC)c4O)c3N)ccc2C1=O` the inhibition [2] was 66.3%.
With `CCc1cc2c(cc1Cl)nc1c(=O)[nH]c(=O)nc-1n2CCOc1cccc(C(F)(F)F)c1` the inhibition [1] was 11%.
In the case of `O=c1nc2n(CCN(CO)CO)c3cc(Cl)c(Cl)cc3nc-2c(=O)[nH]1`, the inhibition [1] is reported as 17% and the inhibition [2] is reported as 37%.
`CCc1cc2c(cc1Cl)nc1c(=O)[nH]c(=O)nc-1n2CCOc1ccc(-c2ccccc2)cc1` showed an inhibition [1] of 13%.
`O=C(O)Cc1ccc(/N=N/c2c(O)c(C(=O)O)cc3ccccc23)cc1` showed an inhibition [2] of 72.2%.
In the case of `CCc1cc2c(cc1Cl)nc1c(=O)[nH]c(=O)nc-1n2CC(C)(C)C`, the inhibition [1] is reported as 62%.
In the case of `Oc1ccccc1C1=NC2c3ccccc3-c3ccccc3C2N1` (stereo not given), the inhibition [2] is reported as 69%.
`CCc1cc2nc3c(=O)[nH]c(=O)nc-3n(C[C@H](O)[C@H](O)[C@H](O)CO)c2cc1Cl` showed an inhibition [1] of 61% and an inhibition [2] of 64%.
For `Cc1cc2nc3[nH]c(=O)[nH]c(=O)c3nc2cc1C`, the inhibition [1] was 7% and the inhibition [18] was “inactive”.
For `O=C1CN2Cc3c(ccc(Cl)c3Cl)N=C2N1`, the inhibition [1] was -5%.
Compound `CCc1cc2c(cc1Cl)nc1c(=O)[nH]c(=O)nc-1n2C[C@H](O)[C@H](O)[C@H](O)CO` has an inhibition [1] of 40% and an inhibition [2] of 59%.
